Data published in ChEMBL document CHEMBL4004871, “Impact of androstane A- and D-ring inversion on 17β-hydroxysteroid dehydrogenase type 3 inhibitory activity, androgenic effect and metabolic stability” (Bioorg Med Chem, 2017).
Calls of active or inactive are those of the source. No cut-off for these calls is given here.

Tests used:
[1] = biological target: T1, 17-beta-hydroxysteroid dehydrogenase type 3 (Homo sapiens) (UniProt P37058); test: Inhibition of 17-beta-HSD3 (unknown origin) expressed in human LNCaP cells using [14C]-4-androstene-3,17-dione as substrate assessed as reduction of [14C]-testosterone level at 0.1 to 1 uM after 1 hr by TLC method; assay type: cell-based
T1 sequence (whole entry): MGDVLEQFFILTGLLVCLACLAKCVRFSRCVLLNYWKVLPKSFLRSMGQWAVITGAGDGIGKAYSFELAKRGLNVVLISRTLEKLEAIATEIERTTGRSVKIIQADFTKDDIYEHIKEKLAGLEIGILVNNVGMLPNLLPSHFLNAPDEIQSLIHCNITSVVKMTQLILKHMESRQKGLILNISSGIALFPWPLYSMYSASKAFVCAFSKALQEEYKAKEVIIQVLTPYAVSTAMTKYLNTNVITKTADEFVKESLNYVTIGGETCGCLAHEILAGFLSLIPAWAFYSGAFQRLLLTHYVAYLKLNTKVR
Procedure, shortened: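 LNCaP cells stably transfected with 17β-HSD3, grown in RPMI-1640 with 10% FBS and hygromycin; hygromycin omitted for assay. 10,000 cells/well plated, incubated 2 days, then 15 nM [14C]-4-androstene-3,17-dione added with inhibitor in DMSO (final 0.05%).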

[2] = biological target: T2, 17-beta-hydroxysteroid dehydrogenase type 3 (Homo sapiens, UniProt P37058); test: Inhibition of 17-beta-HSD3 (unknown origin) expressed in human LNCaP cells using [14C]-4-androstene-3,17-dione as substrate assessed as reduction of [14C]-testosterone level after 1 hr by TLC method
T2 sequence (P37058 whole entry): T1 sequence (whole entry)

Androgen receptor [3] = biological target: T3, Androgen receptor (Homo sapiens, UniProt P10275); test: Androgenic activity at AR in human LAPC4 cells assessed as cell growth at 0.1 uM after 3 days by MTS method relative to control; assay type: cell-based; conditions: 72 h
T3 sequence (P10275 whole entry): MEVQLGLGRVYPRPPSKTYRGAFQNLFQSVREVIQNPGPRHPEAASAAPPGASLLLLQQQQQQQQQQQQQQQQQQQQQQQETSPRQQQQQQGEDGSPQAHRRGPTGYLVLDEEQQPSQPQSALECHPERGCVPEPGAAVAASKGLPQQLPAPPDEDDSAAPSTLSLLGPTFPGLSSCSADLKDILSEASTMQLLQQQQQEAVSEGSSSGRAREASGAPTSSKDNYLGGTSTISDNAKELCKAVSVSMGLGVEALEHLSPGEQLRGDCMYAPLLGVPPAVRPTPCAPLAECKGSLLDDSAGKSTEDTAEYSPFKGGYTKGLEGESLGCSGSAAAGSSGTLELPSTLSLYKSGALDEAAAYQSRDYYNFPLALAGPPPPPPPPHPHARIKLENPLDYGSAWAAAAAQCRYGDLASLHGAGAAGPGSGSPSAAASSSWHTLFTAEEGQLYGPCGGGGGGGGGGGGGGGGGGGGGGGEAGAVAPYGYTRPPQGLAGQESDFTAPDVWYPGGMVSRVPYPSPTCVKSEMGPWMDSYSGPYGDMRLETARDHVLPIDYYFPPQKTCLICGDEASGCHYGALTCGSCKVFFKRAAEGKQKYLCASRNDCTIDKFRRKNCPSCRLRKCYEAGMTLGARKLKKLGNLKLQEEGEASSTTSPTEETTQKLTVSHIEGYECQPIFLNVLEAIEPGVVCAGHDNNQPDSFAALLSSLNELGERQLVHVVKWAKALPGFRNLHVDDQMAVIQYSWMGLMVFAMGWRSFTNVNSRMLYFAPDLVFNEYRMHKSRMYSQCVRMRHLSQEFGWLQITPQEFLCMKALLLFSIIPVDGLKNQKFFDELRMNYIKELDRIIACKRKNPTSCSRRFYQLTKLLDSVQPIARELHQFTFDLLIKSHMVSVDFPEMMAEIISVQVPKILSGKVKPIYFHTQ
Procedure, shortened: (§1)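 LAPC-4 (AR+) cells, cultured in RPMI-1640 with FBS, L-glutamine and insulin, were switched to medium with 5% dextran-coated charcoal treated FBS. 10,000 cells/well, triplicate, were pre-incubated 24 h at 37 °C, then given compound diluted from DMSO stock for 3 days; vehicle DMSO controls. Growth read by MTS, expressed as % proliferation minus basal 100%.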

Androgen receptor [4] = biological target: T3, Androgen receptor; test: Androgenic activity at AR in human LAPC4 cells assessed as cell growth at 0.5 uM after 3 days by MTS method relative to control; assay type: cell-based; conditions: 72 h; procedure, shortened: as §1
Androgen receptor [5] = biological target: T3, Androgen receptor; test: Androgenic activity at AR in human LAPC4 cells assessed as cell growth at 1 uM after 3 days by MTS method relative to control; assay type: cell-based; conditions: 72 h; procedure, shortened: as §1
[6] = Metabolic stability in human liver microsomes assessed as parent compound remaining at 10 uM after 1 hr by HPLC-MS analysis; assay type: ADME, microsome; conditions: read-out: Stability
Procedure, shortened: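 Human liver microsomes (40 μg) were incubated with 10 μM substrate for 1 h at 37 °C, with or without 10 mM NADPH, in 50 mM Tris plus 10 mM MgCl₂. MeOH-quenched, centrifuged supernatants from 2 assays pooled for HPLC-MS with UV at 190 nm. % remaining = AUC with NADPH / AUC without NADPH × 100; mean of 4 independent experiments.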

Row | SMILES | inhibition [1] | IC50 [2] [nM] | Activity (Androgen receptor [3]) [%] | Activity (Androgen receptor [4]) [%] | Activity (Androgen receptor [5]) [%] | remaining at 1 h, 10 µM [6] [%]
1 | C[C@]12CC[C@H](O)C[C@H]1CC[C@@H]1[C@@H]2CC[C@@]2(C)C(=O)CC[C@@H]12 | inactive |  |  |  |  | 
2 | C[C@]12CC[C@@H](O)C[C@@H]1CC[C@@H]1[C@@H]2CC[C@@]2(C)C(=O)CC[C@@H]12 | inactive |  |  |  |  | 
3 | C[C@@H]1CN(S(=O)(=O)c2ccccc2C(F)(F)F)[C@@H](C)CN1C[C@@]1(O)CC[C@@]2(C)[C@@H](CC[C@@H]3[C@@H]2CC[C@]2(C)C(=O)CC[C@@H]32)C1 |  | 110 | 96 | 48 | 33 | 
4 | C[C@@H]1CN(S(=O)(=O)c2ccccc2C(F)(F)F)[C@@H](C)CN1C[C@]1(O)CC[C@@]2(C)[C@H](CC[C@@H]3[C@@H]2CC[C@@]2(C)C(=O)CC[C@@H]32)C1 |  | 150 | 87.2 | 72.3 | 28.2 | 16.6
5 | C[C@@H]1CN(S(=O)(=O)c2ccccc2C(F)(F)F)[C@@H](C)CN1C[C@@]1(O)CC[C@@]2(C)[C@@H](CC[C@@H]3[C@@H]2CC[C@@]2(C)C(=O)CC[C@@H]32)C1 |  | 1090 | 76.3 | 61.6 | 51 | 29.4
6 | C[C@@H]1CN(S(=O)(=O)c2ccccc2C(F)(F)F)[C@@H](C)CN1C (relative stereo) | inactive |  |  |  |  | 
